Converted amounts (≈) assume the structure as drawn.
Tested on: Salmonella typhimurium
Assay: Genotoxicity against Salmonella typhimurium TA98 assessed as fold increase in revertants at 5 mg/ml after 90 mins by Ames MPF test in absence of S9 fraction relative to baseline
Assay type: toxicity, organism-based
Settings: salmonella enterica subsp. enterica serovar typhimurium, 1.5 h
Summary of the method: (§1)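 Ames MPF fluctuation test, TA98 and TA100: overnight cultures reincubated 90 min, then exposed 90 min at 37 °C to compounds at 0.156-5 mg/mL (in DMSO) with or without 4.5% v/v S9; indicator medium added, 48 wells per sample scored yellow after 48 h, triplicate. Fold over baseline = mean positive wells / (mean of DMSO control + 1 SD).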

SMILES | fold change (FC)
Cn1nnnc1SCC(=O)N/N=C/c1ccccc1[N+](=O)[O-] | 1.14

Tested on: Candida parapsilosis
Assay: Antifungal activity against Candida parapsilosis NRRL Y-12696 after 24 hrs by microdilution susceptibility assay
Assay type: functional
Settings: Lodderomyces parapsilosis, NRRL Y-12696, 24 h
Summary of the method: (§2)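 Broth microdilution in Mueller Hinton Broth, compounds from DMSO stocks diluted serially; inocula standardized to 10^6 CFU/mL (McFarland 0.5) from overnight MHB cultures. Plates held 37 °C for 24 h; MIC taken as first well without turbidity, aided by 1% tetrazolium violet added for 3 h at 37 °C. Ketoconazole reference.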

SMILES | MIC [µg/mL]
Cn1nnnc1SCC(=O)N/N=C/c1ccccc1[N+](=O)[O-] | 500 (≈ 1560 µM)

Tested on: Salmonella typhimurium
Assay: Genotoxicity against Salmonella typhimurium TA100 assessed as fold increase in revertants at 1.25 mg/ml after 90 mins by Ames MPF test in absence of S9 fraction relative to baseline
Assay type: toxicity, organism-based
Settings: salmonella enterica subsp. enterica serovar typhimurium, 1.5 h
Summary of the method: as §1

SMILES | fold change (FC)
Cn1nnnc1SCC(=O)N/N=C/c1ccccc1[N+](=O)[O-] | 1.33

Tested on: Candida albicans
Assay: Antifungal activity against Candida albicans clinical isolate after 24 hrs by microdilution susceptibility assay
Assay type: functional
Settings: not given
Summary of the method: as §2

SMILES | MIC [µg/mL]
Cn1nnnc1SCC(=O)N/N=C/c1ccccc1[N+](=O)[O-] | 500 (≈ 1560 µM)

Tested on: not listed separately
Assay: Genotoxicity against Salmonella typhimurium TA1535/pSK1002 assessed as induction ratio at 2.5 mg/ml by umuC assay in absence of S9 fraction
Assay type: toxicity, organism-based
Settings: salmonella enterica subsp. enterica serovar typhimurium, Salmonella typhimurium TA1535/pSK1002 without S9 fraction
Summary of the method: (§3)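 umuC Easy CS: TA1535/pSK1002 grown overnight in ampicillin TG medium at 37 °C, then exposed 2 h at 37 °C to compounds at 5, 2.5, 1.25, 0.63 mg/mL with or without S9. Diluted into fresh medium for 2 h growth (OD600), then β-galactosidase with ONPG 30 min at 28 °C, OD420. Positive controls 2-aminoanthracene (+S9), […] (−S9).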

SMILES | fold induction at 2.5 mg/ml
Cn1nnnc1SCC(=O)N/N=C/c1ccccc1[N+](=O)[O-] | 1.63

Tested on: Salmonella typhimurium
Assay: Genotoxicity against Salmonella typhimurium TA98 assessed as fold increase in revertants at 1.25 mg/ml after 90 mins by Ames MPF test in presence of S9 fraction relative to baseline
Assay type: toxicity, organism-based
Settings: salmonella enterica subsp. enterica serovar typhimurium, s9, 1.5 h
Summary of the method: as §1

SMILES | fold change (FC)
Cn1nnnc1SCC(=O)N/N=C/c1ccccc1[N+](=O)[O-] | 2

Tested on: Salmonella typhimurium
Assay: Genotoxicity against Salmonella typhimurium TA100 assessed as fold increase in revertants at 0.625 mg/ml after 90 mins by Ames MPF test in absence of S9 fraction relative to baseline
Assay type: toxicity, organism-based
Settings: salmonella enterica subsp. enterica serovar typhimurium, 1.5 h
Summary of the method: as §1

SMILES | fold change (FC)
Cn1nnnc1SCC(=O)N/N=C/c1ccccc1[N+](=O)[O-] | 0.83

Tested on: Cyberlindnera jadinii
Assay: Antifungal activity against Candida utilis NRRL Y-900 after 24 hrs by microdilution susceptibility assay
Assay type: functional
Settings: Williopsis jadinii, NRRL Y-900, 24 h
Summary of the method: as §2

SMILES | MIC [µg/mL]
Cn1nnnc1SCC(=O)N/N=C/c1ccccc1[N+](=O)[O-] | 250 (≈ 778 µM)

Tested on: Salmonella typhimurium
Assay: Genotoxicity against Salmonella typhimurium TA98 assessed as fold increase in revertants at 0.625 mg/ml after 90 mins by Ames MPF test in presence of S9 fraction relative to baseline
Assay type: toxicity, organism-based
Settings: salmonella enterica subsp. enterica serovar typhimurium, s9, 1.5 h
Summary of the method: as §1

SMILES | fold change (FC)
Cn1nnnc1SCC(=O)N/N=C/c1ccccc1[N+](=O)[O-] | 1.78

Tested on: Pichia kudriavzevii
Assay: Antifungal activity against Candida krusei NRRL Y-7179 after 24 hrs by microdilution susceptibility assay
Assay type: functional
Settings: NRRL Y-7179, 24 h
Summary of the method: as §2

SMILES | MIC [µg/mL]
Cn1nnnc1SCC(=O)N/N=C/c1ccccc1[N+](=O)[O-] | 125 (≈ 389 µM)

Tested on: A549
Assay: Cytotoxicity against human A549 cells after 24 hrs by XTT assay
Assay type: functional, cell-based
Settings: A549, 24 h
Summary of the method: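 A549 cells in RPMI 1640 with 10% fetal calf serum, penicillin/streptomycin, 37 °C, 5% CO2; 20,000 cells/well seeded, after 24 h exposed to compounds at 0.00316 µM-10 mM for 24 h. XTT mitochondrial activity read at 480 nm (reference 680 nm) after 3 h; % inhibition per concentration, IC50 by non-linear regression.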

SMILES | IC50 [µM]
Cn1nnnc1SCC(=O)N/N=C/c1ccccc1[N+](=O)[O-] | 1600

Tested on: Salmonella typhimurium
Assay: Genotoxicity against Salmonella typhimurium TA1535/pSK1002 assessed as growth factor ratio at 2.5 mg/ml by umuC assay in absence of S9 fraction
Assay type: toxicity, organism-based
Settings: salmonella enterica subsp. enterica serovar typhimurium
Summary of the method: as §3

SMILES | Ratio
Cn1nnnc1SCC(=O)N/N=C/c1ccccc1[N+](=O)[O-] | 1.03

Tested on: Candida albicans
Assay: Antifungal activity against Candida albicans ATCC 10231 after 24 hrs by microdilution susceptibility assay
Assay type: functional
Settings: ATCC 10231, 24 h
Summary of the method: as §2

SMILES | MIC [µg/mL]
Cn1nnnc1SCC(=O)N/N=C/c1ccccc1[N+](=O)[O-] | 500 (≈ 1560 µM)

Tested on: Salmonella typhimurium
Assay: Genotoxicity against Salmonella typhimurium TA1535/pSK1002 assessed as induction ratio at 0.63 mg/ml by umuC assay in absence of S9 fraction
Assay type: toxicity, organism-based
Settings: salmonella enterica subsp. enterica serovar typhimurium
Summary of the method: as §3

SMILES | Ratio
Cn1nnnc1SCC(=O)N/N=C/c1ccccc1[N+](=O)[O-] | 1.509

Tested on: Salmonella typhimurium
Assay: Genotoxicity against Salmonella typhimurium TA98 assessed as fold increase in revertants at 1.25 mg/ml after 90 mins by Ames MPF test in absence of S9 fraction relative to baseline
Assay type: toxicity, organism-based
Settings: salmonella enterica subsp. enterica serovar typhimurium, 1.5 h
Summary of the method: as §1

SMILES | fold change (FC)
Cn1nnnc1SCC(=O)N/N=C/c1ccccc1[N+](=O)[O-] | 2.78

Tested on: Salmonella typhimurium
Assay: Genotoxicity against Salmonella typhimurium TA98 assessed as fold increase in revertants at 0.625 mg/ml after 90 mins by Ames MPF test in absence of S9 fraction relative to baseline
Assay type: toxicity, organism-based
Settings: salmonella enterica subsp. enterica serovar typhimurium, 1.5 h
Summary of the method: as §1

SMILES | fold change (FC)
Cn1nnnc1SCC(=O)N/N=C/c1ccccc1[N+](=O)[O-] | 1.47

Tested on: Salmonella typhimurium
Assay: Genotoxicity against Salmonella typhimurium TA1535/pSK1002 assessed as growth factor ratio at 0.63 mg/ml by umuC assay in presence of S9 fraction
Assay type: toxicity, organism-based
Settings: salmonella enterica subsp. enterica serovar typhimurium
Summary of the method: as §3

SMILES | Ratio
Cn1nnnc1SCC(=O)N/N=C/c1ccccc1[N+](=O)[O-] | 0.969

Tested on: Salmonella typhimurium
Assay: Genotoxicity against Salmonella typhimurium TA98 assessed as fold increase in revertants at 2.5 mg/ml after 90 mins by Ames MPF test in absence of S9 fraction relative to baseline
Assay type: toxicity, organism-based
Settings: salmonella enterica subsp. enterica serovar typhimurium, 1.5 h
Summary of the method: as §1

SMILES | fold change (FC)
Cn1nnnc1SCC(=O)N/N=C/c1ccccc1[N+](=O)[O-] | 1.96

Tested on: Salmonella typhimurium
Assay: Genotoxicity against Salmonella typhimurium TA98 assessed as fold increase in revertants at 0.156 mg/ml after 90 mins by Ames MPF test in absence of S9 fraction relative to baseline
Assay type: toxicity, organism-based
Settings: salmonella enterica subsp. enterica serovar typhimurium, 1.5 h
Summary of the method: as §1

SMILES | fold change (FC)
Cn1nnnc1SCC(=O)N/N=C/c1ccccc1[N+](=O)[O-] | 1.63

Tested on: Salmonella typhimurium
Assay: Genotoxicity against Salmonella typhimurium TA100 assessed as fold increase in revertants at 0.156 mg/ml after 90 mins by Ames MPF test in absence of S9 fraction relative to baseline
Assay type: toxicity, organism-based
Settings: salmonella enterica subsp. enterica serovar typhimurium, 1.5 h
Summary of the method: as §1

SMILES | fold change (FC)
Cn1nnnc1SCC(=O)N/N=C/c1ccccc1[N+](=O)[O-] | 1.67

Tested on: Salmonella typhimurium
Assay: Genotoxicity against Salmonella typhimurium TA98 assessed as fold increase in revertants at 0.3125 mg/ml after 90 mins by Ames MPF test in absence of S9 fraction relative to baseline
Assay type: toxicity, organism-based
Settings: salmonella enterica subsp. enterica serovar typhimurium, 1.5 h
Summary of the method: as §1

SMILES | fold change (FC)
Cn1nnnc1SCC(=O)N/N=C/c1ccccc1[N+](=O)[O-] | 1.63

Tested on: Salmonella typhimurium
Assay: Genotoxicity against Salmonella typhimurium TA1535/pSK1002 assessed as growth factor ratio at 2.5 mg/ml by umuC assay in presence of S9 fraction
Assay type: toxicity, organism-based
Settings: salmonella enterica subsp. enterica serovar typhimurium
Summary of the method: as §3

SMILES | Ratio
Cn1nnnc1SCC(=O)N/N=C/c1ccccc1[N+](=O)[O-] | 0.922

Tested on: not listed separately
Assay: Genotoxicity against Salmonella typhimurium TA1535/pSK1002 assessed as induction ratio at 1.25 mg/ml by umuC assay in presence of S9 fraction
Assay type: toxicity, organism-based
Settings: salmonella enterica subsp. enterica serovar typhimurium, Salmonella typhimurium TA1535/pSK1002 with S9 fraction
Summary of the method: as §3

SMILES | fold induction at 1.25 mg/ml
Cn1nnnc1SCC(=O)N/N=C/c1ccccc1[N+](=O)[O-] | 1.18

Tested on: Salmonella typhimurium
Assay: Genotoxicity against Salmonella typhimurium TA98 assessed as fold increase in revertants at 0.3125 mg/ml after 90 mins by Ames MPF test in presence of S9 fraction relative to baseline
Assay type: toxicity, organism-based
Settings: salmonella enterica subsp. enterica serovar typhimurium, s9, 1.5 h
Summary of the method: as §1

SMILES | fold change (FC)
Cn1nnnc1SCC(=O)N/N=C/c1ccccc1[N+](=O)[O-] | 1.22

Tested on: Salmonella typhimurium
Assay: Genotoxicity against Salmonella typhimurium TA100 assessed as fold increase in revertants at 0.3125 mg/ml after 90 mins by Ames MPF test in presence of S9 fraction relative to baseline
Assay type: toxicity, organism-based
Settings: salmonella enterica subsp. enterica serovar typhimurium, s9, 1.5 h
Summary of the method: as §1

SMILES | fold change (FC)
Cn1nnnc1SCC(=O)N/N=C/c1ccccc1[N+](=O)[O-] | 1.08

Tested on: Salmonella typhimurium
Assay: Genotoxicity against Salmonella typhimurium TA1535/pSK1002 assessed as growth factor ratio at 0.63 mg/ml by umuC assay in absence of S9 fraction
Assay type: toxicity, organism-based
Settings: salmonella enterica subsp. enterica serovar typhimurium
Summary of the method: as §3

SMILES | Ratio
Cn1nnnc1SCC(=O)N/N=C/c1ccccc1[N+](=O)[O-] | 1.068

Tested on: Salmonella typhimurium
Assay: Genotoxicity against Salmonella typhimurium TA100 assessed as fold increase in revertants at 5 mg/ml after 90 mins by Ames MPF test in presence of S9 fraction relative to baseline
Assay type: toxicity, organism-based
Settings: salmonella enterica subsp. enterica serovar typhimurium, s9, 1.5 h
Summary of the method: as §1

SMILES | fold change (FC)
Cn1nnnc1SCC(=O)N/N=C/c1ccccc1[N+](=O)[O-] | 1.7

Tested on: Salmonella typhimurium
Assay: Genotoxicity against Salmonella typhimurium TA1535/pSK1002 assessed as growth factor ratio at 5 mg/ml by umuC assay in presence of S9 fraction
Assay type: toxicity, organism-based
Settings: salmonella enterica subsp. enterica serovar typhimurium
Summary of the method: as §3

SMILES | Ratio
Cn1nnnc1SCC(=O)N/N=C/c1ccccc1[N+](=O)[O-] | 0.913
